Published values pooled from the literature.
Each line is one published result; the experiments were not run side by side.
FGFR1: Fibroblast growth factor receptor 1 (FGFR1, Homo sapiens, UniProt P11362)
FGFR1 V561M: Fibroblast growth factor receptor 1 (FGFR1, Homo sapiens, UniProt P11362, V561M)

For `C/C=C/C(=O)NCc1ccc(-n2nc3c(=O)[nH]nc(N)c3c2-c2oc3ccc(C)cc3c2C)cc1`, the inhibition was 11.1% (FGFR1; enzyme activity, inhibitor, ELISA; 10 nM).
For `CNC(=O)c1cc(Oc2ccc(NC(=O)Nc3ccc(Cl)c(C(F)(F)F)c3)cc2)ccn1`, the inhibition was 69% (FGFR1; enzyme activity, inhibitor; 0.3 µM).
The remaining signal of `C[S+]([O-])c1ccc(-c2nc(-c3ccncc3)c(-c3ccc(F)cc3)[nH]2)cc1` (stereo not drawn) is reported as 90.7% (FGFR1; cell-free assay; 0.5 µM).
`COc1cc2ncnc(Nc3ccc(Oc4ccccc4)c(C)c3C)c2cc1OC` gave an inhibition of -2% (FGFR1; enzyme activity, inhibitor; 1 µM).
`CC/C(=N\NC(=O)NCc1cccc(O)c1)c1ccc(O)c(C)c1O` gave an inhibition of 6.1% (FGFR1; enzyme activity, inhibitor; 0.1 µM).
`Clc1ccc(Nc2nnc(Cc3ccncc3)c3ccccc23)cc1` has a remaining signal of 97.2% (FGFR1; cell-free assay; 0.5 µM).
The activity vs control of `Cc1cc(NC(=O)c2cccc3cc(-c4cccc5[nH]nc(N)c45)ccc23)ccc1F` is reported as 92% (FGFR1 V561M; enzyme activity, inhibitor; 0.1 µM).
`Cc1c[nH]c2nccc(Oc3c(F)cc(Nc4cc(Cl)nc(N)n4)cc3F)c12` has a remaining binding of 100% (FGFR1; cell-free assay, competition with immobilised ligand; 0.1 µM).
For `CN(c1nccc(-c2cnn3ncccc23)n1)C1CC1`, the remaining binding was 75% (FGFR1; binding; 1 µM).
For `CS(=O)(=O)c1cc(C2(NC(=O)c3cncc4c3cnn4-c3ccc(F)cc3)CC2)ccn1`, the remaining binding was 95% (FGFR1; cell-free assay, competition with immobilised ligand; 1 µM).
With `CCOC(=O)c1c(C)[nH]c(/C=C2\C(=O)Nc3ccccc32)c1C` the remaining signal was 78.6% (FGFR1; cell-free assay; 0.5 µM).
`CNCc1ccccc1-c1csc([C@@H](C)Nc2nc(C)nc3cc(OC)c(OC)cc23)c1` has a remaining binding of 100% (FGFR1; cell-free assay, competition with immobilised ligand; 1 µM).
`CNc1cccc2cc(C(=O)Nc3ccc(C(=O)O)cc3)c(=O)[nH]c12` has an inhibition of 9.9% (FGFR1; enzyme activity, inhibitor; 10 µM).
For `Nc1ncnc2occ(-c3ccc(NC(=O)Nc4cc(C(F)(F)F)ccc4F)cc3)c12`, the remaining signal was 0.15% (FGFR1; cell-free assay; 20 µM).
The remaining binding of `C[C@@H]1CN(c2cc(-c3n[nH]c4ccc(OC5(C)CC5)cc34)ncn2)C[C@H](C)O1` is reported as 100% (FGFR1; cell-free assay, competition with immobilised ligand; 0.1 µM).
`O=C1NC(=O)c2cc(Nc3ccc(F)cc3)c(Nc3ccc(F)cc3)cc21` has a remaining signal of 92.1% (FGFR1; cell-free assay; 0.5 µM).
`C=CC(=O)Nc1cc(Nc2nccc(Nc3cc(Cl)c(F)cc3C(C)(C)O)n2)c(OC)cc1N1CC[C@@H](N(C)C)C1` has an inhibition of 1% (FGFR1 V561M; enzyme activity, inhibitor; 1 µM).
`CCN(CC)CCNC(=O)c1c(C)[nH]c(/C=C2\C(=O)Nc3ccc(F)cc32)c1C` has a remaining signal of 66.1% (FGFR1; cell-free assay; 0.5 µM).
With `Cc1cc(C)c(-n2ccn3nc(-c4cccnc4)cc23)cc1NC(=O)c1cc(C#N)cc(S(F)(F)(F)(F)F)c1` the remaining binding was 85.5% (FGFR1; cell-free assay, competition with immobilised ligand; 0.1 µM).
With `Cc1ccc(C(=O)Nc2ccc(CN3CCN(C)CC3)c(C(F)(F)F)c2)cc1C#Cc1cnc2cccnn12` the remaining signal was 4.8% (FGFR1; cell-free assay; 23.5 nM).
With `CCC(=N\O)/C(C)=C/c1ccc(F)cc1` the remaining binding was 100% (FGFR1; cell-free assay, competition with immobilised ligand; 1 µM).
The inhibition of `COc1cc2nccc(Oc3ccc(NC(=O)c4c5n(n(-c6ccc(F)cc6)c4=O)CCCC5)cc3)c2cc1OC` is reported as -7% (FGFR1; enzyme activity, inhibitor; 0.1 µM).
`COc1cc2ncnc(Nc3ccc(F)c(Cl)c3)c2cc1OCCCN1CCOCC1` has a remaining signal of 96.4% (FGFR1; cell-free assay; 0.5 µM).
The remaining binding of `Cc1cc(NC(=O)c2cccc(S(F)(F)(F)(F)F)c2)cc(-n2ccn3nc(-c4cccnc4)cc23)c1` is reported as 100% (FGFR1; cell-free assay, competition with immobilised ligand; 1 µM).
The inhibition of `COc1cc(/C=C/C(=O)c2ccc(NC3=C(Cl)C(=O)c4ccccc4C3=O)cc2)cc(OC)c1OC` is reported as > 70% (FGFR1; enzyme activity, inhibitor, ADP detection; 1 µM).
The remaining binding of `CC(C)(O)c1cncc(-c2nc3ccc(F)cc3n2C2CC2)c1` is reported as 100% (FGFR1; cell-free assay, competition with immobilised ligand; 1 µM).
For `CCOc1cc(-c2nncn2C)ccc1Nc1ncc2cc(C)nc(NCC(C)(C)C)c2n1`, the inhibition was < 15% (FGFR1; enzyme activity, inhibitor, FRET; 1 µM).
